According to ChEMBL document CHEMBL1240347, “MK-7009, a potent and selective inhibitor of hepatitis C virus NS3/4A protease” (Antimicrob Agents Chemother, 2010):

What was measured:
[1] = molecular target: Cathepsin B (Homo sapiens, UniProt P07858); test: Inhibition of human Cathepsin B
[2] = Inhibition of Hepatitis C virus genotype 2a NS3/4A protease activity; design: species or system Hepatitis C virus subtype 2a
Method in brief: (§1)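 Recombinant NS3/4A protease was expressed in and purified from E. coli. Inhibition was measured by a time-resolved, internally quenched fluorescence assay at low enzyme concentration. Kis were reported.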

[3] = molecular target: T1, Cathepsin L2 (Homo sapiens, UniProt O60911); test: Inhibition of human Cathepsin V
T1 sequence (O60911 whole entry): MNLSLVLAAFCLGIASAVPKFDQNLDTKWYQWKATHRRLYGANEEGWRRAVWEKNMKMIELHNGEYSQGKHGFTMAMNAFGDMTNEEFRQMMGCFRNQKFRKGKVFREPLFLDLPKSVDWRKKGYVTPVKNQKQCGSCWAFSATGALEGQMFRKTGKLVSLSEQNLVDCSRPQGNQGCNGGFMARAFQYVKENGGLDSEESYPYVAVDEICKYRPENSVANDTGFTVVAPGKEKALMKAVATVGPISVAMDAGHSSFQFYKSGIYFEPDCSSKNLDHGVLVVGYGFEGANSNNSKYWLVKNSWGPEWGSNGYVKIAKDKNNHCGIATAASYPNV

[4] = molecular target: T2, Cathepsin F (Homo sapiens, UniProt Q9UBX1); test: Inhibition of human Cathepsin F
T2 sequence (Q9UBX1 whole entry): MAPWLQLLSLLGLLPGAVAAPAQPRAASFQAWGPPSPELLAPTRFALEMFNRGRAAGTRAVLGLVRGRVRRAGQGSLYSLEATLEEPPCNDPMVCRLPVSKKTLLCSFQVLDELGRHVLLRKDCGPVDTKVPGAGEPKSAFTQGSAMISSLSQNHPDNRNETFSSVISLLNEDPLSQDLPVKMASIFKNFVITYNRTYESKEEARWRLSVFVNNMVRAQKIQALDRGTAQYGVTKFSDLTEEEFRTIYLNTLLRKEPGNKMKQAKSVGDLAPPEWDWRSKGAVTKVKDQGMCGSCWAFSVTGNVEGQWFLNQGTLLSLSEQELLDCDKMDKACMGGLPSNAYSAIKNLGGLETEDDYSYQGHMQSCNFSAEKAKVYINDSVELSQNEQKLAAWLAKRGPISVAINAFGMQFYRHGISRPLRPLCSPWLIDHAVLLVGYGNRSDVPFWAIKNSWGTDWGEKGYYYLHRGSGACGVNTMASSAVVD

[5] = molecular target: Chymotrypsin-like elastase family member 1 (Homo sapiens, UniProt Q9UNI1); test: Inhibition of human Pancreatic elastase 1
[6] = system: Hepatitis C virus; test: Antiviral activity against Hepatitis C virus genotype 1b infected in […] cell by cell-based HCV replicon assay in presence of 50% normal human serum; format: functional, organism-based, Hepacivirus hominis
Method in brief: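 Stable genotype 1b (con1) replicon cell line HB1, assayed in the presence of 50% normal human serum.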

[7] = molecular target: T3, Neutrophil elastase (Homo sapiens, UniProt P08246); test: Inhibition of human Neutrophil elastase 2
T3 sequence (P08246 whole entry): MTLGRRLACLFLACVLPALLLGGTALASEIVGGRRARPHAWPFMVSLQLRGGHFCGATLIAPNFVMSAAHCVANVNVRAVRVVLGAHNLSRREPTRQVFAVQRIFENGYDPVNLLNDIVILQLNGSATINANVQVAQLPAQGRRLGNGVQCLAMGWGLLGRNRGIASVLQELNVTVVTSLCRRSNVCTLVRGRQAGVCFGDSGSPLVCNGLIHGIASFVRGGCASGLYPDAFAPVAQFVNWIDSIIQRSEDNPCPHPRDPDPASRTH

[8] = Cytotoxicity against […] cells; format: cell-based; settings: HB1
[9] = system: Hepatitis C virus; test: Antiviral activity against Hepatitis C virus genotype 2a infected in […] cell by cell-based HCV replicon assay in presence of 10% fetal bovine serum; format: functional, organism-based, Hepacivirus hominis
[10] = molecular target: T4, Chymase (Homo sapiens, UniProt P23946); test: Inhibition of human Chymase
T4 sequence (P23946 whole entry): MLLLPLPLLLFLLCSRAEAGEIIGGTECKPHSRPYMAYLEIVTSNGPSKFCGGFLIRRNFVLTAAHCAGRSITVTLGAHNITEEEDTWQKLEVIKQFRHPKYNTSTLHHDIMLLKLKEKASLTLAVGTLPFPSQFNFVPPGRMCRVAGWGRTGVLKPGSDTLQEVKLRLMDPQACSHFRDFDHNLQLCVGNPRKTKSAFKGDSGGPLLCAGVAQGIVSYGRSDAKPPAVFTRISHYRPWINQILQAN

[11] = system: Hepatitis C virus; test: Antiviral activity against Hepatitis C virus genotype 1b infected in […] cell by cell-based HCV replicon assay in presence of 10% fetal bovine serum; format: functional, organism-based, Hepacivirus hominis
Method in brief: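 Stable genotype 1b (con1) replicon cell line HB1, assayed in medium with 10% fetal bovine serum.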

[12] = molecular target: Cathepsin S (Homo sapiens, UniProt P25774); test: Inhibition of human Cathepsin S
[13] = Inhibition of Hepatitis C virus genotype 2b NS3/4A protease activity; design: species or system Hepatitis C virus subtype 2b; method in brief: as §1
[14] = molecular target: T5, Cathepsin K (Homo sapiens, UniProt P43235); test: Inhibition of human Cathepsin K
T5 sequence (P43235 whole entry): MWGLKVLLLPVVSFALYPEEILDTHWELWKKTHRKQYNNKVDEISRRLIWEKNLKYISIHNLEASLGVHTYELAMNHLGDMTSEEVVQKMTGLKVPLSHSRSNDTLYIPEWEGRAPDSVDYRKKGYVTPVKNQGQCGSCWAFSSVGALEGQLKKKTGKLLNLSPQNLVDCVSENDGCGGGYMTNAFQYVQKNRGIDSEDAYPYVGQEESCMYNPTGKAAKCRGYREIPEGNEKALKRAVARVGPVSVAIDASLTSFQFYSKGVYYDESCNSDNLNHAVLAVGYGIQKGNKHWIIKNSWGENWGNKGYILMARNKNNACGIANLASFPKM

[15] = system: Hepatitis C virus; test: Inhibition of Hepatitis C virus genotype 1b NS3/4A protease activity; design: species or system Hepatitis C virus subtype 1b; method in brief: as §1
[16] = molecular target: Procathepsin L (Homo sapiens, UniProt P07711); test: Inhibition of human Cathepsin L
[17] = Inhibition of Hepatitis C virus genotype 1a NS3/4A protease activity; design: species or system Hepatitis C virus subtype 1a; method in brief: as §1
[18] = molecular target: Serine protease 1 (Homo sapiens, UniProt P07477); test: Inhibition of human Trypsin activity
[19] = Inhibition of human Chymotrypsin

Sequence of Chymotrypsin-like elastase family member 1 (Q9UNI1 whole entry): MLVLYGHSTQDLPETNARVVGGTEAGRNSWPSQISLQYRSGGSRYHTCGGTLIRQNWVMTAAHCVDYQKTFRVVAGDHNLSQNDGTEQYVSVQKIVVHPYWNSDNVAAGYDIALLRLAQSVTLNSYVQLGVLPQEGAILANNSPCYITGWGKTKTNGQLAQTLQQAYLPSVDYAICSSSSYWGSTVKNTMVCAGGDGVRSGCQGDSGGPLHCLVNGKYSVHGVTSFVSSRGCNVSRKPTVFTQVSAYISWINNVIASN
Sequence of Procathepsin L (P07711 whole entry): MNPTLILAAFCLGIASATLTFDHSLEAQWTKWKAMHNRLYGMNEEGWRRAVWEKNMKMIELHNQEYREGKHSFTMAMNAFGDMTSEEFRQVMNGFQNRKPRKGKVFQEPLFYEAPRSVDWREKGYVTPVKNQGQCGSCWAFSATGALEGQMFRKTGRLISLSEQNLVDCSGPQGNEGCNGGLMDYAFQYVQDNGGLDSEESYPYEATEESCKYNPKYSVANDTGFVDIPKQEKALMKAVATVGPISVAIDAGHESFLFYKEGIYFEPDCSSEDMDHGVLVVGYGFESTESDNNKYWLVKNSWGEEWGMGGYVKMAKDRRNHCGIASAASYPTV
Sequence of Cathepsin S (P25774 whole entry): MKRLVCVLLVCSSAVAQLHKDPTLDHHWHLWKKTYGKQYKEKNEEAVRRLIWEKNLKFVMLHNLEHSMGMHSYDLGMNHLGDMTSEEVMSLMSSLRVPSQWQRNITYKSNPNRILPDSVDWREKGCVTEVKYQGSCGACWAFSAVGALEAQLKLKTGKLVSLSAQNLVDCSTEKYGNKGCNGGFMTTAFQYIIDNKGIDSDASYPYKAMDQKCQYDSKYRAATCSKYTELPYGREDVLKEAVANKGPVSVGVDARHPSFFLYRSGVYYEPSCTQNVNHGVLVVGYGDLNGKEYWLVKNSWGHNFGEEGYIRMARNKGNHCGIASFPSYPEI
Sequence of Serine protease 1 (P07477 whole entry): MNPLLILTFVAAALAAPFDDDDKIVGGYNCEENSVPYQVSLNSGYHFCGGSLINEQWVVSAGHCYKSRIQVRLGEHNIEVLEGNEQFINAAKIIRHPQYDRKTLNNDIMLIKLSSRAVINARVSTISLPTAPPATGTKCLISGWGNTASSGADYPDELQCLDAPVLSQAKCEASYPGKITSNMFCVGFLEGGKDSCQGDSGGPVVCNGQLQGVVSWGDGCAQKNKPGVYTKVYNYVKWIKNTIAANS

Compound	IC50 [1]	Ki [2]	IC50 [3]	IC50 [4]	IC50 [5]	EC50 [6]	IC50 [7]	EC50 [8]	EC50 [9]	IC50 [10]	EC50 [11]	IC50 [12]	Ki [13]	IC50 [14]	Ki [15]	IC50 [16]	Ki [17]	IC50 [18]	IC50 [19]
CC(C)(C)NC(=O)N[C@H](C(=O)N1C[C@H]2[C@@H]([C@H]1C(=O)NC(CC1CCC1)C(=O)C(N)=O)C2(C)C)C(C)(C)C (some centres undefined) [BOCEPREVIR]	> 3300 nM	25 nM	75 nM	1100 nM	> 10000 nM	1180 nM	> 10000 nM	> 50000 nM	170 nM	32 nM	480 nM	120 nM	21 nM	40 nM	28 nM	760 nM	21 nM	–	–
COc1ccc2c(O[C@@H]3C[C@H]4C(=O)N[C@]5(C(=O)O)C[C@H]5/C=C\CCCCC[C@H](NC(=O)OC5CCCC5)C(=O)N4C3)cc(-c3csc(NC(C)C)n3)nc2c1 [CILUPREVIR]	–	7 nM	–	–	–	17 nM	–	50000 nM	27 nM	–	3 nM	–	61 nM	–	0.3 nM	–	0.81 nM	–	–
CCC[C@H](NC(=O)[C@@H]1[C@H]2CCC[C@H]2CN1C(=O)[C@@H](NC(=O)[C@@H](NC(=O)c1cnccn1)C1CCCCC1)C(C)(C)C)C(=O)C(=O)NC1CC1 [TELAPREVIR]	4400 nM	54 nM	1350 nM	> 10000 nM	30 nM	8600 nM	8000 nM	> 50000 nM	390 nM	26 nM	1100 nM	300 nM	42 nM	630 nM	93 nM	3500 nM	130 nM	> 10000 nM	3000 nM
